pIC50: −log10 of the molar value.
Key:
Rattus norvegicus [1] = test: Anti-inflammatory activity in Sprague-Dawley rat assessed as inhibition of LPS-induced neutrophilia at 1000 ug/kg, it administered as suspension with Penn-Century micro-sprayer aerosolizer dosed 18 hrs before LPS challenge and measured 22 hrs post dose; assay type: functional; conditions: inhaled or nasal
In short: (§1)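 Suspensions in PBS/0.2% Tween 80 were homogenized, with lower doses made by 1:10 dilutions. 0.2 mL was given intratracheally by MicroSprayer to isoflurane-anesthetized fasted male Sprague-Dawley rats (230–280 g). At 1 or 18 h, rats received nebulized LPS (30 mL of a 1:100 PBS dilution of 100 mg/10 mL stock) over 40 min. Four hours later, BAL neutrophils were counted by flow cytometry.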

[2] = Inhibition of PDE4 in human whole blood assessed as reduction in LPS-induced TNFalpha production incubated for 24 hrs by ELISA; assay type: tissue-based
In short: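 Human whole blood was preincubated with LPS (final 1 μg/mL) for 10 min at 37 °C with rocking. 200 μL was added to wells holding increasing inhibitor concentrations in 100% DMSO. Plates were incubated 24 h at 37 °C under agitation, then placed on ice, diluted with PBS and centrifuged at 800g, 4 °C, for 15 min before TNF-α measurement.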

Rattus norvegicus [3] = test: Anti-inflammatory activity in Sprague-Dawley rat assessed as inhibition of LPS-induced neutrophilia at 10 to 1000 ug/kg, it administered as suspension with Penn-Century micro-sprayer aerosolizer dosed 1 hrs before LPS challenge and measured 5 hrs post dose; assay type: functional; conditions: inhaled or nasal; in short: as §1
Rattus norvegicus [4] = test: Anti-inflammatory activity in Sprague-Dawley rat assessed as inhibition of LPS-induced neutrophilia at 10 ug/kg, it administered as dry powder with lactose carrier through Penn-Century insufflator dosed 1 hrs before LPS challenge and measured 5 hrs post dose; assay type: functional
In short: (§2)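 Compounds were micronized, comixed with lactose, and 5 mg of the mixture was insufflated intratracheally into isoflurane-anesthetized fasted male Sprague-Dawley rats (230–280 g). LPS aerosol (30 mL of a 1:100 PBS dilution of 100 mg/10 mL stock) was nebulized for 40 min at 1 or 18 h post-dose. BAL was taken 4 h later and neutrophils counted by flow cytometry. Controls: lactose alone, lactose+LPS, fluticasone (10% in lactose).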

Adenosine receptor A1 = biological target: T1, Adenosine receptor A1 (Homo sapiens, UniProt P30542); test: Antagonist activity at adenosine A1 receptor (unknown origin)
T1 sequence (P30542 whole entry): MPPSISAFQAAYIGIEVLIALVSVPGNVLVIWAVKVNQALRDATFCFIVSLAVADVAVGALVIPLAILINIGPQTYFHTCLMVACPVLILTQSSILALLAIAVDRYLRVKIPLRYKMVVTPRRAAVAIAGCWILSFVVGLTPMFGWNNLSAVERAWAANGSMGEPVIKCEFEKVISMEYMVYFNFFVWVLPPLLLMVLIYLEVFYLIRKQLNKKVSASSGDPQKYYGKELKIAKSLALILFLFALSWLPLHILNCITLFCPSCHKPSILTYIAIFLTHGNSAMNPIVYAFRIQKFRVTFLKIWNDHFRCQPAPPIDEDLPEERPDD

Adenosine receptor A2b = biological target: T2, Adenosine receptor A2b (Homo sapiens, UniProt P29275); test: Antagonist activity at adenosine A2b receptor (unknown origin)
T2 sequence (P29275 whole entry): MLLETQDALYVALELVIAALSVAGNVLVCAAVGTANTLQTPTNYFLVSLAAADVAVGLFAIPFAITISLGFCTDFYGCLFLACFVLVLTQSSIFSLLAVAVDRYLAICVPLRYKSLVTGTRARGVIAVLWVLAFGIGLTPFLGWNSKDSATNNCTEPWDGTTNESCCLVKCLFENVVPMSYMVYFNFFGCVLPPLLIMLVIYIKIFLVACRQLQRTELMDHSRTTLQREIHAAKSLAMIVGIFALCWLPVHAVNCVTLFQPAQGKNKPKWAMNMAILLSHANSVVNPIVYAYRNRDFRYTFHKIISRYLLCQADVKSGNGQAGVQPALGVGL

Rattus norvegicus [5] = test: Anti-inflammatory activity in Sprague-Dawley rat assessed as inhibition of LPS-induced neutrophilia at 1000 ug/kg, it administered as dry powder with lactose carrier through Penn-Century insufflator dosed 1 hrs before LPS challenge and measured 5 hrs post dose; assay type: functional; in short: as §2
[6] = Pro-inflammatory activity in Sprague-Dawley rat assessed as induction of neutrophilia at 1000 ug/kg, it administered as dry powder with lactose carrier through Penn-Century insufflator; conditions: in vivo, inhaled_or_intranasal, 1 mg/kg
Rattus norvegicus [7] = test: Toxicity in Sprague-Dawley rat model of LPS-induced neutrophilia assessed as induction of irritation in lungs at 1000 ug/kg, it administered as dry powder with lactose carrier through Penn-Century insufflator dosed 18 hrs before LPS challenge and measured 22 hrs post dose; assay type: organism-based; conditions: in vivo, inhaled_or_intranasal, 1 mg/kg
[8] = Inhibition of PDE4 in PBMC (unknown origin) assessed as reduction in LPS-induced TNFalpha production incubated for 24 hrs by ELISA; conditions: Homo sapiens
Rattus norvegicus [9] = test: Anti-inflammatory activity in Sprague-Dawley rat assessed as inhibition of LPS-induced neutrophilia at 100 ug/kg, it administered as suspension with Penn-Century micro-sprayer aerosolizer dosed 1 hrs before LPS challenge and measured 5 hrs post dose; assay type: functional; conditions: inhaled or nasal; in short: as §1
Adenosine receptor A2a = Adenosine receptor A2a (Homo sapiens, UniProt P29274); test: Antagonist activity at adenosine A2a receptor (unknown origin)
Adenosine receptor A2a, sequence (P29274 whole entry): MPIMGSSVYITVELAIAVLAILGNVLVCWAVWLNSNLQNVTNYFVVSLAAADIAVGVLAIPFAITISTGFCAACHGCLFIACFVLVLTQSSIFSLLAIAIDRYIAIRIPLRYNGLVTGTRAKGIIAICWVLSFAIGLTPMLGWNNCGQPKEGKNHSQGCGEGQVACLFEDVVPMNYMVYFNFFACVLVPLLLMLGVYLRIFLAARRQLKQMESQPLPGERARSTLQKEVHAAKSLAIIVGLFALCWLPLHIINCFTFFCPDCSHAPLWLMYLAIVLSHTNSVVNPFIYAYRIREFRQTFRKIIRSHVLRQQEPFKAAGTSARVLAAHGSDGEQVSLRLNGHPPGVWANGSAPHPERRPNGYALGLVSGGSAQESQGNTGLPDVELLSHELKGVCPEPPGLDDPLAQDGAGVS

[10] = biological target: 3',5'-cyclic-AMP phosphodiesterase 4B (Homo sapiens, UniProt Q07343); test: Inhibition of human recombinant PDE4B1 assessed as reduction in [3H]cAMP hydrolysis to [3H]AMP incubated for 60 mins by PDE-SPA assay
3',5'-cyclic-AMP phosphodiesterase 4B, sequence (Q07343 whole entry): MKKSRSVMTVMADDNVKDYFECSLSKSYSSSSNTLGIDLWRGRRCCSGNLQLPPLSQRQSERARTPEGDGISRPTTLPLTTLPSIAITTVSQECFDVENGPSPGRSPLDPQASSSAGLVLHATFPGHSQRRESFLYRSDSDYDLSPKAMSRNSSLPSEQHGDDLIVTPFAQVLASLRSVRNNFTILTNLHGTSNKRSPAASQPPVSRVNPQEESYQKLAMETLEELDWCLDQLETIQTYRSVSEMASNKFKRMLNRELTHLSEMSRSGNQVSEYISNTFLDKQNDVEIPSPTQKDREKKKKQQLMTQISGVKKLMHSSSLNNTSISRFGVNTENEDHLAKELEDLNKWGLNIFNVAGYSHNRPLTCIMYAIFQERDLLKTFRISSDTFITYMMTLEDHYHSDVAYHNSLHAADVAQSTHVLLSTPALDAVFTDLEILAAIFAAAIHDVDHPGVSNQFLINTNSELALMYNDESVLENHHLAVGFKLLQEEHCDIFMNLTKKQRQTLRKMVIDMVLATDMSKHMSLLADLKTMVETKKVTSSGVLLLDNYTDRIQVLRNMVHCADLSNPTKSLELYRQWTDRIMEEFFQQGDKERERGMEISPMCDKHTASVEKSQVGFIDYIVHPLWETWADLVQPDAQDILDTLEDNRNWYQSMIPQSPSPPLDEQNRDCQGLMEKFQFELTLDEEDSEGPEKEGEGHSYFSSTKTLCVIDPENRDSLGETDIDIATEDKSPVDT

Rattus norvegicus [11] = test: Anti-inflammatory activity in Sprague-Dawley rat assessed as inhibition of LPS-induced neutrophilia at 30 ug/kg, it administered as suspension with Penn-Century micro-sprayer aerosolizer dosed 18 hrs before LPS challenge and measured 22 hrs post dose; assay type: functional; conditions: inhaled or nasal; in short: as §1
Rattus norvegicus [12] = test: Anti-inflammatory activity in Sprague-Dawley rat assessed as inhibition of LPS-induced neutrophilia at 300 ug/kg, it administered as suspension with Penn-Century micro-sprayer aerosolizer dosed 18 hrs before LPS challenge and measured 22 hrs post dose; assay type: functional; conditions: inhaled or nasal; in short: as §1
Rattus norvegicus [13] = test: Anti-inflammatory activity in Sprague-Dawley rat assessed as inhibition of LPS-induced neutrophilia at 100 ug/kg, it administered as suspension with Penn-Century micro-sprayer aerosolizer dosed 18 hrs before LPS challenge and measured 22 hrs post dose; assay type: functional; conditions: inhaled or nasal; in short: as §1
[14] = Selectivity index, ratio of IC50 for adenosine A1/A2a/A2b receptor (unknown origin) to IC50 for inhibition of PDE4 in PBMC (unknown origin) assessed as reduction in LPS-induced TNFalpha production; set-up: species or system Homo sapiens

SMILES	inhibition in vivo at 1 mg/kg (Rattus norvegicus [1])	pIC50 [2]	ED50 (Rattus norvegicus [3])	inhibition in vivo at 0.01 mg/kg (Rattus norvegicus [4])	pIC50 (Adenosine receptor A1)	pIC50 (Adenosine receptor A2b)	inhibition in vivo at 1 mg/kg (Rattus norvegicus [5])	fold change (FC) [6]	Activity (Rattus norvegicus [7])	pIC50 [8]	inhibition in vivo at 0.1 mg/kg (Rattus norvegicus [9])	pIC50 (Adenosine receptor A2a)	pIC50 [10]	inhibition in vivo at 0.03 mg/kg (Rattus norvegicus [11])	inhibition in vivo at 0.3 mg/kg (Rattus norvegicus [12])	inhibition in vivo at 0.1 mg/kg (Rattus norvegicus [13])	Ratio IC50 [14]
CCn1nc(-c2cccc(-c3cccc(C(=O)NCCN(C)C)c3)c2)cc(NC(=O)Nc2c(Cl)cncc2Cl)c1=O	38%	6.37	0.0035 mg/kg	38%	8.70	7.11	8%	3.2	Toxic	9.52	70%	7.55	–	–	–	–	–
CCn1nc(-c2cccc(-c3cc(C(=O)NC4CC4)cc(C(=O)NC4CCN(Cc5ccccc5)CC4)c3)c2)cc(NC(=O)Nc2c(Cl)cncc2Cl)c1=O	–	–	0.029 mg/kg	–	< 6.00	< 6.00	–	–	–	9.54	–	< 6.00	9.66	49%	60%	45%	>1000
